# High-throughput results: PubChem, several laboratories
# Rows were chosen to be rich in hits. Some 2.3% of all compounds tested hit in one or more screens of this group.
# Glyco luc inh: blocks N-linked glycosylation in D54 reporter cells. D54 ERlucT glycosylation luciferase reporter, 24 h; percent of 100 nM tunicamycin response. reporter increase, % at 12.5 µM. 360,000 compounds, 0.23% hits;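 active = mean luciferase reporter signal, scaled so untreated is 0 and the glycosylation-blocking control 100, at or above a set limit in every replicate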;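 note: luciferase carries N-glycosylation sites so blocking glycosylation raises the light; 0% = median of neutral control wells and 100% = median of 100 nM tunicamycin wells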
# PAX8 reporter: lowers PAX8-driven luciferase in RMG-I cells; 360,000 compounds, 1.2% hits; RMG-I TPO-luciferase reporter, SteadyGlo, 24 h; inhibition, % at 12.6 µM;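 active = mean replicate inhibition at least 60% with every replicate also reaching 60%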;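 note: luciferase light reporting Pax8 driven TPO promoter activity; plate controls were median of neutral control wells for no effect and mitoxantrone controls for full effect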
# Arrestin-AP2 inh: inhibitors of human beta-arrestin and AP2 interaction; 340,000 compounds, 0.31% hits; inhibition, % at 10 µM; FITC-arrestin peptide / GST-AP2 beads, flow cytometry; AP2 beta2 appendage carries R879A mutation;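 active = inhibition above a set limit, near 3 SD of compounds lacking own fluorescence, cut at about 54% in these data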;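 note: plate controls were DMSO wells for no effect and 5 µM unlabelled arrestin peptide for full effect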
#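 test system = AP2 appendage R879A on GSH beads | buffer or medium = PBS plus Tween 20 (0.05%) and BSA (0.1%) | incubation = 12 min plus 1 h, RT | detection = bead flow cytometry, FITC channel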
# Env fusion inh: HIV envelope-mediated fusion inhibition | HeLa-JRFL Env/CEM21 cell fusion, luciferase | inhibition, % at 12.3 µM | 360,000 compounds, 1.1% hits | AID 651610;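 active = mean replicate inhibition score of at least 50 and every replicate individually at or above 50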;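 note: 0% = plate neutral controls and 100% = maraviroc near 300 nM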
# PfHsp90 yeast 2: growth inhibition of yeast expressing Plasmodium Hsp90; AID 504621; 310,000 compounds, 0.32% hits; S. cerevisiae expressing PfHsp90, BacTiter-Glo ATP, 48 h; yeast lacking PDR1 and PDR3 efflux regulators; inhibition, % at 9.4 µM;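 active = every replicate shows inhibition above about 80%, whatever the replicate mean, limit read from the data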;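 note: 0% = DMSO neutral controls and 100% = 20 µM radicicol positive controls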
# Rtt109 Vps75: blocks Candida albicans Rtt109/Vps75 acetyltransferase activity. Q5AAJ8. 330,000 compounds, 0.16% hits. inhibition, % at 34.9 µM. purified Rtt109/Vps75, ThioGlo CoA-SH fluorescence, 4 h. AID 540336;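 active = inhibition of at least 50% in every replicate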
# Arr-AP2 CP1: human beta-arrestin and AP2 interaction inhibition, cherry pick; AID 504908; inhibition, % at 10 µM; GST-AP2 beads, FITC arrestin peptide binding, flow cytometry; GST-fused beta2-adaptin appendage, R879A mutant; 1,300 compounds, 2% hits; shares compounds with Arrestin-AP2 inh;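 active = inhibition above a set limit, roughly 3 SD of non-fluorescent compound noise, cut at about 38% in these data; inactive = inhibition at or below that limit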;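 note: loss of bead fluorescence from 50 nM FITC arrestin peptide bound to appendage; 0% = negative control wells and 100% = excess unlabelled arrestin peptide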
# Target sequence (P63010 whole entry, looked up, the tested form may be a part, one chain of several): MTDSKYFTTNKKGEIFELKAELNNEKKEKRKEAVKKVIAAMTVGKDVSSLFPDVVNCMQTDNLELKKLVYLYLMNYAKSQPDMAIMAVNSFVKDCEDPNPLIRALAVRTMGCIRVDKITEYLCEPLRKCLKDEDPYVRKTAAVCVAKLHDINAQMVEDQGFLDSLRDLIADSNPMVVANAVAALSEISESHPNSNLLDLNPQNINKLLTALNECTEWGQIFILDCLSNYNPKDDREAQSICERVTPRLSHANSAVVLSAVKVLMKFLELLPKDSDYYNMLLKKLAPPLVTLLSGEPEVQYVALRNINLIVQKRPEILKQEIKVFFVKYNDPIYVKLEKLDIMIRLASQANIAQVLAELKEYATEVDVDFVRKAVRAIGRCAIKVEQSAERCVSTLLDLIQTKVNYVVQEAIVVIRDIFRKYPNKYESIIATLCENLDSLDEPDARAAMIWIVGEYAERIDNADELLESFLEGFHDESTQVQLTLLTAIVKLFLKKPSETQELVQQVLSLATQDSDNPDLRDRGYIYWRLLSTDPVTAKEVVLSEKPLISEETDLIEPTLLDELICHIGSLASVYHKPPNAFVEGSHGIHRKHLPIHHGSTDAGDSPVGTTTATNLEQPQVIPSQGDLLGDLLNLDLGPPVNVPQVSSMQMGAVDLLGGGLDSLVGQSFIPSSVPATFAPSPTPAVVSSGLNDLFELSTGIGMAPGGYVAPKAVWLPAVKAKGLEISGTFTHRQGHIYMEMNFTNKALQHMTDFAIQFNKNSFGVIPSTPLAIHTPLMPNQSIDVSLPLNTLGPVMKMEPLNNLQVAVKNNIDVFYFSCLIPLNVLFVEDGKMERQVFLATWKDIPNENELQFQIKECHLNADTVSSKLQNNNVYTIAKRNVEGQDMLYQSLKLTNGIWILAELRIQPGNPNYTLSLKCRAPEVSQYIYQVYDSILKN
# GST-FITC bead: GST-GSH bead binding interference, counter-screen; shares compounds with Arrestin-AP2 inh; GST-fluorescein binding to GSH beads, fluorescence; inhibition, % at 10 µM; 1,300 compounds, 2% hits; AID 588338;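 active = inhibition above 50%, about 3 SD of the inhibition seen with non-fluorescent compounds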;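 note: fluorescein maleimide labelled GST captured on 4 micron glutathione beads; higher means more loss of bead fluorescence from quenching or blocked binding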
# An asterisk follows results filed as active; · = no result shown; [ ] = dose if it differs, or a comment.
SMILES,Glyco luc inh,PAX8 reporter,Arrestin-AP2 inh,Env fusion inh,PfHsp90 yeast 2,Rtt109 Vps75,Arr-AP2 CP1,GST-FITC bead
CCCCCOC(=O)CCN1C(=O)/C(=C2\SC(=S)N(CCC(=O)OCCCCC)C2=O)SC1=S,5,-2,56*,8,5,4,1,-2
Cc1nc2sc(C(c3ccco3)N3CCN(c4ccccc4)CC3)c(O)n2n1 (stereo not drawn),4,14,19,32,6,3,·,·
C=C(C)CNC(=S)N/N=C/C1=CCC2CC1C2(C)C (stereo not drawn),-7,-8,1,29,-25,1,·,·
CCN(C[C@H]1N[C@@](Cc2ccccc2)(C(=O)OC)[C@H]2C(=O)N(Cc3ccccc3)C(=O)[C@@H]12)C(=O)Nc1ccc(C)cc1,3,5,32,-45,3,-9,·,·
NC(=O)c1ccc(NC(=O)c2ccc(COc3ccccc3Br)cc2)cc1,-1,-21,1,-26,-19,2,·,·
CCS(=O)(=O)N1CC2(C1)[C@H](c1ccccc1)[C@@H](CO)N2Cc1ccc(F)cc1,·,8,·,·,·,·,·,·
COc1cccc(CNc2ccc3[nH]c(=O)[nH]c3c2)c1OCc1ccc(F)cc1,0,21,55*,8,-21,7,18,13
CC(=O)C1=C(O)C(=O)N(c2ccc(S(N)(=O)=O)cc2)C1c1ccc([N+](=O)[O-])cc1 (stereo not drawn),0,·,97*,·,-29,-2,-2,-7
CC(C)NC(=O)Nc1ccc2c(c1)C(=O)N([C@H](C)CO)C[C@@H](C)[C@H](CN(C)Cc1ccc3c(c1)OCO3)O2,·,2,·,·,·,·,·,·
COCCNC(=O)Cn1c(=O)n(Cc2ccc(C(=O)NCc3ccco3)cc2)c(=O)c2ccccc21,1,-9,8,-68,-14,2,·,·
COc1ccccc1NS(=O)(=O)c1cccc(NC(=O)C2CC(=O)N(Cc3ccccc3)C2)c1 (stereo not drawn),0,14,60*,0,14,6,-3,-12
CC1(C(=O)Nc2ccc(Cl)c(Cl)c2)CCN1Cc1ccccc1OC(F)F (stereo not drawn),-4,-12,·,14,·,·,·,·
Cn1c(NCc2ccccc2)nc2cc(-c3ccccc3)sc2c1=O,-1,1,·,3,·,·,·,·
CCCNC(=O)C[C@@H]1CC[C@H]2[C@@H](COc3ccc(NC(=O)c4cccc(F)c4)cc3C(=O)N2C)O1,·,-13,·,9[16.7 µM],·,·,·,·
CCC(=O)NC(c1cccc([N+](=O)[O-])c1)c1c(OC(C)=O)ccc2ccccc12 (stereo not drawn),0,·,5,·,-20,1,·,·
COc1ccc(CC(=O)NNC(=O)c2cc(C)oc2C)cc1OC,1,-11,65*,6,·,7,7,-5
COc1ccc(C(=O)Nc2cc(C)nn2-c2nc3ccccc3[nH]2)c(OC)c1,9,-7,7,-2,22,-4,19,-6
CNC(=O)C[C@H]1C(=O)N(c2ccc(OC)cc2)C[C@@H]1C,0,8,·,7,·,·,·,·
C[C@@H]1CN([C@H](C)CO)S(=O)(=O)c2ccc(-c3cccnc3)cc2O[C@@H]1CN(C)C(=O)CC1CC1,·,·,·,-35[16.7 µM],·,·,·,·
CC/C(=N\N=C1\SC(C)C(=O)N1Cc1ccco1)c1ccccc1 (stereo not drawn),-3,-11,59*,·,-8,6,5,-7
C[C@H](CO)N1C[C@H](C)[C@H](CN(C)C(=O)Nc2ccccc2)Oc2c(NC(=O)Nc3ccc(F)cc3)cccc2C1=O,·,·,·,8[16.7 µM],·,·,·,·
CCNc1nc(NCC)n2c(SCC(=O)Nc3cccc(Cl)c3)nnc2n1,1,·,59*,·,·,-4,-8,2
Clc1ccc(-c2cccs2)nn1,0,-13,16,-54,-11,6,·,·
Cc1cc(=O)[nH]c(-c2cccnc2)n1,3,14,63*,4,25,6,-3,-6
C[C@@H]1CN([C@H](C)CO)C(=O)Cc2cc(NC(=O)Cc3cn(C)c4ccccc34)ccc2O[C@H]1CN(C)C(=O)Nc1ccc2c(c1)OCO2,·,-7,·,-13[16.7 µM],·,·,·,·
SMILES,Glyco luc inh,PAX8 reporter,Arrestin-AP2 inh,Env fusion inh,PfHsp90 yeast 2,Rtt109 Vps75,Arr-AP2 CP1,GST-FITC bead
CCCc1ccccc1OCCNC(=O)c1cc(=O)n(C)c(=O)n1C,0,-3,60*,5,·,19,-2,6
CC(=O)c1ccc(-n2ccc(=O)cc2)cc1,4,-2,60*,11,0,8,-5,-4
C[C@H](CO)N1C[C@H](C)[C@@H](CN(C)C(=O)Cc2cccnc2)Oc2ncc(C#Cc3ccccc3F)cc2C1=O,·,·,·,3[16.7 µM],·,·,·,·
COc1ccc(N2CCN(C(=O)c3ccc(S(=O)(=O)NCc4ccco4)cc3)CC2)cc1,3,3,0,2,13,6,-5,-8
COc1ccc(N(C(=O)c2ccco2)C(C(=O)NC2CCCCC2)c2cccs2)cc1OC (stereo not drawn),-3,·,105*,·,-10,1,2,-11
CCOC(=O)CSC1=N/C(=C\c2cccnc2)C(=O)N1c1ccc(OC)cc1,0,1,105*,17,-6,5,2,-4
O=C(CS(=O)(=O)c1ccccc1)Nc1ccc(N2CCOCC2)cc1,1,-13,60*,1,-6,-5,-6,-3
O=C(C[C@H]1C=C[C@H](NC(=O)c2ccc(F)cc2)[C@H](CO)O1)NCc1ccncn1,·,-14,·,-25[16.7 µM],·,·,·,·
C[C@@H]1CN([C@@H](C)CO)C(=O)Cc2cc(NC(=O)CCC(F)(F)F)ccc2O[C@@H]1CN(C)Cc1ccc(C(F)(F)F)cc1,·,16,·,·,·,·,·,·
O=S(=O)(NCc1ccc2c(c1)OCO2)c1ccc(Cl)s1,0,3,105*,-2,10,-5,7,-4
O=C(C[C@@H]1CC[C@@H]2NC[C@@H](O)COC[C@H]2O1)N1CCc2ccccc2C1,·,8,·,-11[16.7 µM],·,·,·,·
CCOC(=O)C1=C(COC(=O)CCOc2ccc(OC)cc2)NC(=O)NC1C (stereo not drawn),-1,-11,-9,7,6,-4,-1,-12
O=C(C[C@H]1CC[C@H](NC(=O)c2ccccc2)[C@H](CO)O1)NCCc1ccncc1,·,·,·,-3[16.7 µM],·,·,·,·
Cc1cccc(C(=O)N/C(=C/c2ccco2)C(=O)N2CCCCCC2)c1,-2,-20,66*,9,6,9,-2,11
